From ChEMBL document CHEMBL1140391, “8-Substituted 3,4-dihydroquinolinones as a novel scaffold for atypical antipsychotic activity” (Bioorg Med Chem Lett, 2005) come the findings set out here.

One assay has as its target D(2) dopamine receptor (Homo sapiens, UniProt P14416). Description: Binding affinity against Dopamine receptor D2 expressed in CHO cells. Type of assay: cell-based. Put shortly:
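Radioligand binding with [³H]spiperone on membranes of CHO cells expressing human DA D₂ receptors. Membranes and radioligand were incubated 120 min with or without varying compound concentrations. Haloperidol at high concentration defined nonspecific binding. Bound label was separated by vacuum filtration and counted by liquid scintillation. IC₅₀ was fitted by nonlinear regression and converted to Ki with Cheng–Prusoff.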

Assay [1] deals with 5-hydroxytryptamine receptor 2A (Homo sapiens, UniProt P28223). Nature of the assay: Binding affinity for 5-hydroxytryptamine 2A receptor expressed in 3T3 cells. Type of assay: cell-based. Put shortly: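 [³H]Ketanserin displacement on membranes of Swiss 3T3 cells expressing human 5-HT2A receptors. Incubation was 120 min across varying compound concentrations. Nonspecific binding came from high unlabeled ketanserin. Bound and free label were separated by vacuum filtration, and bound label was quantified by liquid scintillation. Percent inhibition of specific binding was fitted by nonlinear regression to give IC₅₀, then converted to Ki with Cheng–Prusoff.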
Chain of 5-hydroxytryptamine receptor 2A (P28223 whole entry): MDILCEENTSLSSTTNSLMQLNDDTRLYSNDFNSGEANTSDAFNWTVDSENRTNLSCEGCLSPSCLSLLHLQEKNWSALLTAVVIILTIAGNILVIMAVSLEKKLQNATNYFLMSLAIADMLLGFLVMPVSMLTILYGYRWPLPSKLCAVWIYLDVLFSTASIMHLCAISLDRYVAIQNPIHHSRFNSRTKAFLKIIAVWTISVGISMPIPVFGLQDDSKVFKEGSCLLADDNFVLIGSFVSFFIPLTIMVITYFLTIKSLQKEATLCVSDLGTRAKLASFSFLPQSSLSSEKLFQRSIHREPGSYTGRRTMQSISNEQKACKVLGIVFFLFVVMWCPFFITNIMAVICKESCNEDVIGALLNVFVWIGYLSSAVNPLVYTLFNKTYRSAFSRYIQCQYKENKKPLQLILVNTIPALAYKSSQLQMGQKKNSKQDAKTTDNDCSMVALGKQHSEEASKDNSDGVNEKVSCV

Chain of D(2) dopamine receptor (P14416 whole entry): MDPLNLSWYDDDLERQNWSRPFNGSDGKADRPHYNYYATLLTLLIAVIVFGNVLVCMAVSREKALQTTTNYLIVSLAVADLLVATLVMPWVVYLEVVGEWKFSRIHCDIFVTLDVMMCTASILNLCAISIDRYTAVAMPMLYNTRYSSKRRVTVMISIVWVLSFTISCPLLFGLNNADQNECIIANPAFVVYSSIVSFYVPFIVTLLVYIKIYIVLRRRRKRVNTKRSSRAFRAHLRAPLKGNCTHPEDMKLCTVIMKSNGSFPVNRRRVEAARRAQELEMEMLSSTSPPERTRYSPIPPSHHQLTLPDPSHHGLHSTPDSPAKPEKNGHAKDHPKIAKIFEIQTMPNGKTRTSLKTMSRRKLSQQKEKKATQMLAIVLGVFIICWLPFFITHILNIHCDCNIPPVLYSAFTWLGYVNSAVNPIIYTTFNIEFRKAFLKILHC

On to `CC1(C)CCNc2c(CCN3CCN(c4nsc5ccccc45)CC3)cccc21`, for which the Ki is 59 nM at D(2) dopamine receptor and 0.18 nM in assay [1].

As to `CC1CC(=O)Nc2c(CCN3CCN(c4nsc5ccccc45)CC3)cc(Cl)cc21` (configuration not stated), the Ki on D(2) dopamine receptor is greater than 100 nM; in assay [1], 0.05 nM.

Turning to `CC1CCN(C(=O)c2ccccc2)c2c(CCN3CCN(c4nsc5ccccc45)CC3)cccc21` (configuration not stated), the Ki on D(2) dopamine receptor was 16 nM; in assay [1] it was 0.61 nM.

For `CC1Cc2cccc(CCN3CCN(c4nsc5ccccc45)CC3)c2NC1=O` (configuration not stated), the Ki at D(2) dopamine receptor was 73 nM; in assay [1] it was 1.06 nM.

On to `CC(=O)N1CCC(C)c2c(C)ccc(CCN3CCN(c4noc5ccccc45)CC3)c21` (configuration not stated), for which the Ki is 17 nM on D(2) dopamine receptor and 0.32 nM in assay [1].

Take `CC1CCN(C(=O)C2CCCCC2)c2c(CCN3CCN(c4nsc5ccccc45)CC3)cccc21` (configuration not stated): the Ki on D(2) dopamine receptor came out at 25 nM; in assay [1] it was 0.59 nM.

`CC1CC(=O)Nc2c(CCN3CCN(c4nsc5ccccc45)CC3)cc(F)cc21` (configuration not stated): the Ki at D(2) dopamine receptor worked out at 15 nM; in assay [1] it was 0.17 nM.

Turning to `CC(=O)N1CCC(C)c2c(C)ccc(CCN3CCN(c4nsc5ccccc45)CC3)c21` (configuration not stated), the figures for the Ki (at D(2) dopamine receptor; in assay [1]) were 12 nM and 0.75 nM, respectively.

In the case of `Cc1cc(CCN2CCN(c3noc4ccccc34)CC2)c2c(c1)C(C)CC(=O)N2` (configuration not stated), the Ki worked out at 35 nM on D(2) dopamine receptor and 0.28 nM in assay [1].

Take `COc1cccc(CC(=O)N2CCC(C)c3cccc(CCN4CCN(c5nsc6ccccc56)CC4)c32)c1` (configuration not stated): the Ki on D(2) dopamine receptor is 4 nM; in assay [1], 1.07 nM.

With `CC(=O)N1CCC(C)c2cc(Cl)cc(CCN3CCN(c4nsc5ccccc45)CC3)c21` (configuration not stated), the Ki on D(2) dopamine receptor was greater than 50 nM; in assay [1], 0.31 nM.

In the case of `CC1(C)CCNc2c(CCN3CCN(c4nsc5ccccc45)CC3)cc(F)cc21`, the inhibition constant (Ki) at D(2) dopamine receptor amounted to 55 nM; in assay [1], 0.28 nM.

With `CC(=O)N1CCC(C)c2cccc(CCN3CCN(c4nsc5ccccc45)CC3)c21` (configuration not stated), the Ki on D(2) dopamine receptor came to 17 nM; in assay [1], 0.3 nM.

As for `CC(=O)N1CCC(C)c2cc(F)cc(CCN3CCN(c4noc5ccccc45)CC3)c21` (configuration not stated), the figures for the Ki (on D(2) dopamine receptor; in assay [1]) were 29 nM and 0.29 nM, respectively.

Regarding `CC1CC(=O)Nc2c(CCN3CCN(c4nsc5ccccc45)CC3)cccc21` (configuration not stated), the inhibition constant Ki at D(2) dopamine receptor worked out at 21 nM; in assay [1], 0.22 nM.

Take `CC1CC(=O)Nc2c(CCN3CCN(c4noc5ccccc45)CC3)cc(F)cc21` (configuration not stated): the Ki is greater than 100 nM at D(2) dopamine receptor and 0.28 nM in assay [1].

Consider `O=C1CCc2cccc(CCN3CCN(c4nsc5ccccc45)CC3)c2N1`, for which the Ki was greater than 100 nM on D(2) dopamine receptor and 0.28 nM in assay [1].

For `CC1CC(=O)N(C)c2c(CCN3CCN(c4nsc5ccccc45)CC3)cccc21` (configuration not stated), the Ki stood at 81 nM on D(2) dopamine receptor and 0.17 nM in assay [1].

For `CC(=O)N1CCC(C)c2cc(F)cc(CCN3CCN(c4nsc5ccccc45)CC3)c21` (configuration not stated), the Ki at D(2) dopamine receptor stood at 18 nM; in assay [1] it was 0.44 nM.

`CC1CC(=O)Nc2c(CCN3CCN(c4noc5ccccc45)CC3)cccc21` (configuration not stated): the Ki on D(2) dopamine receptor was greater than 100 nM; in assay [1] it was 190 nM.

For `CC1CC(=O)Nc2c(CCN3CCN(c4n[s+]([O-])c5ccccc45)CC3)cc(F)cc21` (configuration not stated), the Ki stood at 92 nM at D(2) dopamine receptor and 2.23 nM in assay [1].

`O=C1CC(c2ccccc2)c2cccc(CCN3CCN(c4nsc5ccccc45)CC3)c2N1` (configuration not stated): the affinity in assay [1], expressed as Ki, was 0.18 nM.

Take `CC(=O)N1CCC(c2ccccc2)c2cccc(CCN3CCN(c4nsc5ccccc45)CC3)c21` (configuration not stated): the Ki at D(2) dopamine receptor turned out to be 12 nM; in assay [1] it was 2.15 nM.

For the compound `Cc1ccc(CCN2CCN(c3nsc4ccccc34)CC2)c2c1C(C)CC(=O)N2` (configuration not stated), the inhibition constant Ki on D(2) dopamine receptor stood at 11 nM; in assay [1], 0.13 nM.
